Among the data in ChEMBL document CHEMBL1129460, “Synthesis, biotransformation, and pharmacokinetic studies of 9-(beta-D-arabinofuranosyl)-6-azidopurine: a prodrug for ara-A designed to utilize the azide reduction pathway” (J Med Chem, 1996) are Activity, Kel and T1/2 values, retold here.

Data set [1] in a line: Pharmacokinetic parameter after dosing of 100 mg/kg of compound administered intravenously in brain. Type of data set: ADME, organism-based. On the set-up: dose 100 mg/kg, route intravenous. As to conditions: in vivo, iv. The procedure, abridged:
(§1)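 Female NIH Swiss mice (24–28 g) dosed 100 mg/kg, iv or po by line. At least three mice were sacrificed per time point, 0.08–6 h, and whole brains were frozen at -20 °C. Extracts were assayed by HPLC-UV with AzdU internal standard. Noncompartmental analysis: linear trapezoidal AUC extrapolated to infinity, T1/2 = 0.693/λz, relative exposure re = AUC brain/AUC serum.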

The nature of data set [2]: Pharmacokinetic parameter after dosing of 100 mg/kg of compound administered orally in brain. Type of data set: ADME, organism-based. More on the design: dose 100 mg/kg, route oral. As to conditions: in vivo, po. A digest of the protocol: as §1
The species entered for data set [3] is Mus musculus. Nature of the data set: In vitro biotransformation of compound in mice liver homogenate 9-(beta-D-arabinifuranosyl)[…] analyte. It is filed as ADME. A digest of the protocol:
(§2)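 Mouse liver washed in cold saline, homogenized with 1 or 1.5 weight equiv water; homogenate incubated at 37 °C with substrate (initial 100 µg/mL; coformycin co-incubated where stated), water-bath shaker, blank half kept. Samples at 0, 5, 15, 30 min and 1–5 h; acetonitrile precipitation with AzdU internal standard, gradient HPLC-UV for ara-H, ara-A and 6-AAP. Kel and T1/2 are averages of two studies.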

The species named for data set [4] is Mus musculus. Nature of the data set: In vitro biotransformation of compound along with coformycin in mice liver homogenate 9-(beta-D-arabinifuranosyl)adenine(ara-A) analyte. It is filed as ADME. The procedure, abridged:
as §2

The species named for data set [5] is Mus musculus. Nature of the data set: In vitro biotransformation of compound in mice liver homogenate 9-(beta-D-arabinifuranosyl)-6-hypoxanthine(ara-H) analyte. It is filed as ADME. The procedure, abridged: as §2
For data set [6], the species on record is Mus musculus. The data set can be described thus: In vitro biotransformation of compound in mice liver homogenate 9-(beta-D-arabinifuranosyl)adenine(ara-A) analyte. It is filed as ADME. The procedure, abridged:
as §2

`Nc1ncnc2c1ncn2[C@@H]1O[C@H](CO)[C@@H](O)[C@@H]1O` [VIDARABINE]: in data set [1], the Activity is 0.05. This compound also registered an Activity in data set [2] of 1.35. In the data set listed under Mus musculus [3], this compound came in with a Kel of 0.31 h⁻¹ and a T1/2 of 2.24 h.
On to `OC[C@H]1O[C@@H](n2cnc3c2NC=NC[C@H]3O)[C@H](O)[C@@H]1O.[N-]=[N+]=Nc1ncnc2c1ncn2[C@@H]1O[C@H](CO)[C@@H](O)[C@@H]1O`, for which, in the data set filed under Mus musculus [4], the Kel came to 0.27 h⁻¹ and the T1/2 amounted to 2.58 h.
As for `[N-]=[N+]=Nc1ncnc2c1ncn2[C@@H]1O[C@H](CO)[C@@H](O)[C@@H]1O`, the Activity in data set [1] is 0.02; in data set [2], 0.3. For the same compound, the Kel came to 0.26 h⁻¹ in the data set listed under Mus musculus [5] and 0.48 h⁻¹ in the data set filed under Mus musculus [6]. The T1/2 came to 2.45 h in the data set filed under Mus musculus [5] and 1.46 h in the data set listed under Mus musculus [6].
